Reference: ChEMBL document CHEMBL1134627, “Synthesis of novel, potent, diol-based HIV-1 protease inhibitors via intermolecular pinacol homocoupling of (2S)-2-benzyloxymethyl-4-phenylbutanal” (J Med Chem, 2001)

How the values were obtained:
MT4 [1] = assay: Inhibitory activity against MT-4 cells; type: functional; details: Homo sapiens, read-out: ED50 (the source's name)
Procedure, shortened: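 HIV-induced cytopathic effect measured in MT-4 cells, with cell viability read out using the vital dye XTT. ED50 was calculated from the percent cytoprotection for each compound.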

MT4 [2] = assay: Inhibitory activity against MT-4 cells, in the presence of human serum; type: functional; details: read-out: ED50 (the source's name)
Procedure, shortened: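 HIV cytopathic assay in MT-4 cells run in the presence of 40% human serum, with viability read out using the vital dye XTT. ED50 was calculated from the percent cytoprotection.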

[3] = biological target: Human immunodeficiency virus type 1 protease (Human immunodeficiency virus 1, UniProt Q72874); assay: Inhibitory activity against HIV-1 protease (Escherichia coli)
Procedure, shortened: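 Recombinant HIV-1 protease, cloned and expressed in E. coli. Ki values were determined with a fluorometric assay.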

Row | SMILES | EC50 (MT4 [1]) [µM] | EC50 (MT4 [2]) [µM] | Ki [3] [µM]
1 | CNC(=O)[C@@H](NC(=O)[C@H](OCc1ccccc1)[C@H](O)[C@@H](O)[C@@H](OCc1ccccc1)C(=O)N[C@H](C(=O)NC)C(C)C)C(C)C | 1.3 | 34 | –
2 | O=C(NC1c2ccccc2C[C@H]1O)[C@H](OCc1ccccc1)[C@H](O)[C@@H](O)[C@@H](OCc1ccccc1)C(=O)N[C@H]1c2ccccc2C[C@H]1O (some centres not stated) | 0.096 | 1.5 | 0.0006
3 | O=C(NC1c2ccccc2C[C@H]1O)[C@H](CCc1ccccc1)[C@@H](O)[C@H](O)[C@@H](CCc1ccccc1)C(=O)N[C@H]1c2ccccc2C[C@H]1O (some centres not stated) | 0.093 | 0.39 | 0.0011
4 | CNC(=O)[C@@H](NC(=O)[C@H](CCc1ccccc1)[C@@H](O)[C@H](O)[C@@H](CCc1ccccc1)C(=O)N[C@H](C(=O)NC)C(C)C)C(C)C | 1.9 | 1.4 | 0.0004
5 | O=C(NC1c2ccccc2C[C@H]1O)[C@H](CCc1ccccc1)[C@H](O)[C@H](O)[C@@H](CCc1ccccc1)C(=O)N[C@H]1c2ccccc2C[C@H]1O (some centres not stated) | > 10 | 15 | 0.028
6 | CNC(=O)[C@@H](NC(=O)[C@H](CCc1ccccc1)[C@H](O)[C@H](O)[C@@H](CCc1ccccc1)C(=O)N[C@H](C(=O)NC)C(C)C)C(C)C | > 10 | > 10 | 0.112
